Test results taken from ChEMBL document CHEMBL5143652, “Quinazolinones as allosteric fourth-generation EGFR inhibitors for the treatment of NSCLC” (Bioorg Med Chem Lett, 2022).
The source made the active and inactive calls. No cut-off for these calls is given here.

Columns and labels:
[1] = Half life in rat at 1 mg/kg, iv; type: ADME, organism-based; conditions: in vivo
[2] = system: NCI-H1975; test: Antitumor activity against human NCI-H1975 cells harboring EGFR L858R/T790M mutant xenografted in rat assessed as tumor growth inhibition at 50 mg/kg, po administered once daily for 20 days and measured on 35 day; type: functional, organism-based
[3] = Oral bioavailability in rat at 10 mg/kg; type: ADME, organism-based; conditions: in vivo
[4] = Clearance in rat at 1 mg/kg, iv; type: ADME, organism-based; conditions: in vivo
[5] = system: NCI-H1975; test: Antitumor activity against human NCI-H1975 cells harboring EGFR L858R/T790M mutant xenografted in rat assessed as slower regrowth of tumor at 50 mg/kg, po administered once daily for 20 days and measured on 35 day; type: functional, organism-based
[6] = system: NCI-H1975; test: Antitumor activity against human NCI-H1975 cells harboring EGFR L858R/T790M mutant xenografted in rat assessed as slower regrowth of tumor at 50 mg/kg, po administered once daily for 20 days and measured on 35 day
[7] = system: NCI-H1975; test: Antitumor activity against human NCI-H1975 cells harboring EGFR L858R/T790M mutant xenografted in rat assessed as tumor growth inhibition at 25 mg/kg, po administered once daily for 20 days and measured on 35 day; type: functional, organism-based
[8] = system: BaF3; test: Antiproliferative activity against mouse BaF3 cells harboring EGFR L858R/T790M double mutant assessed as inhibition of cell growth; type: functional, cell-based
Summary of the method: (§1)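 Ba/F3 proliferation assay with the compound alone (single-agent readout, no cetuximab). Cellular IC50 is reported in μM.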

[9] = Clearance in mouse at 3 mg/kg, iv; type: ADME, organism-based; conditions: in vivo
[10] = AUC (0 to 8 hrs) in mouse at 3 mg/kg, iv or 20 mg/kg, po; type: ADME, organism-based; set-up: dose 3 mg/kg, route iv; conditions: in vivo
[11] = molecular target: Epidermal growth factor receptor (Homo sapiens, UniProt P00533, L858R/T790M); test: biochemical
Epidermal growth factor receptor, sequence (P00533 25-1210 T790M/L858R limits assumed): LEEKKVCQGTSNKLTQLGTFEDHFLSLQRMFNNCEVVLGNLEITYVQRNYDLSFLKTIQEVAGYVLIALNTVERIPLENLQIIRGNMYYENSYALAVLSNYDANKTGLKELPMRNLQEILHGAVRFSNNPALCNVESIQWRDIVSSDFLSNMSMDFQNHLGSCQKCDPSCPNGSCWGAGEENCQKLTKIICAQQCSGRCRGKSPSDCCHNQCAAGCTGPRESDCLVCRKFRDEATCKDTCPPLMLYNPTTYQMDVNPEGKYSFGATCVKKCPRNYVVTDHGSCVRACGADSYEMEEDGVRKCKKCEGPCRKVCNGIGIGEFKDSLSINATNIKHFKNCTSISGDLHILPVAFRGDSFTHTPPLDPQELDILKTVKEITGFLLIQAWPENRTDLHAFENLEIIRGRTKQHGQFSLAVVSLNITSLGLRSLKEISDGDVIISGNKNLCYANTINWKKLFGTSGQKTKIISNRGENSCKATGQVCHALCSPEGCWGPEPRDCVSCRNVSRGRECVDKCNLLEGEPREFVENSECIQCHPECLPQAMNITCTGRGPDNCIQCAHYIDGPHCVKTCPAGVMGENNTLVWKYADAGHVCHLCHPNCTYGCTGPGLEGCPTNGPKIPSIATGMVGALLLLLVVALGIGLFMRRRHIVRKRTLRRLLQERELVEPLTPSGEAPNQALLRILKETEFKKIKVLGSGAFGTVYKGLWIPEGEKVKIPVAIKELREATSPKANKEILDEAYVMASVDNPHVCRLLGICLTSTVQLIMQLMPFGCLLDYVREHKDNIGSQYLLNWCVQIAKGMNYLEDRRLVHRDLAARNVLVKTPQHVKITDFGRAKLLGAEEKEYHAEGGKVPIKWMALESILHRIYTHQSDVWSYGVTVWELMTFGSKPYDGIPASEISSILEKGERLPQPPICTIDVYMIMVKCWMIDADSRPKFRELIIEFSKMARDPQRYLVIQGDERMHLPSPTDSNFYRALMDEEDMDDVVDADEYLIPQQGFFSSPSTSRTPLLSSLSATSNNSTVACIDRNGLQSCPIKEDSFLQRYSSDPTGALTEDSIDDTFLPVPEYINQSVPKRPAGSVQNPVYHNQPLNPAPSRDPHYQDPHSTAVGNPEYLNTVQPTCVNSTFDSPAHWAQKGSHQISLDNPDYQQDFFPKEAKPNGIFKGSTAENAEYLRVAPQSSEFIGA

[12] = Oral bioavailability in mouse at 20 mg/kg; type: ADME, organism-based; conditions: in vivo
[13] = Half life in mouse at 3 mg/kg, iv; type: ADME, organism-based; conditions: in vivo
[14] = system: BaF3; test: Antiproliferative activity against mouse BaF3 cells harboring EGFR L858R/T790M double mutant assessed as inhibition of cell growth in presence of cetuximab; type: functional, cell-based
Summary of the method: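 Ba/F3 proliferation assay, second readout: cells co-treated with cetuximab to prevent EGFR dimer formation. Cellular IC50 is reported in μM.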

[15] = Volume of distribution at steady state in mouse at 3 mg/kg, iv or 20 mg/kg, po; type: ADME, organism-based; conditions: in vivo, read-out: Vdss
[16] = system: BaF3; test: Antiproliferative activity against mouse BaF3 cells harboring EGFR L858R/T790M/C797S triple mutant assessed as inhibition of cell growth; type: functional, cell-based; summary of the method: as §1

SMILES | IC50 [8] [µM] | IC50 [11] [µM] | IC50 [14] [µM] | IC50 [16] [µM] | other results
CN1CCC(c2ccc(-c3ccc4ncn(C(C(=O)Nc5nccs5)c5ccccc5)c(=O)c4c3F)cc2)CC1 (stereo not drawn) |  |  |  |  | t1/2 [1]: 3.5 h; Activity [2]: Active; F [3]: 24%; clearance [4]: 1.8 L/h/kg; Activity [5]: Active; Activity [6]: Active; Activity [7]: Active
CN1CCN(c2ccc(-c3ccc4c(c3)C(=O)N(C(C(=O)Nc3nccs3)c3cc(F)ccc3O)C4)cc2)CC1 (stereo not drawn) | 0.49 | 0.0003 | 0.006 |  | clearance [9]: 0.618 L/h/kg; AUC(0-t) [10]: 1.35 µg·h/mL; F [12]: 2%; half-life [13]: 2.8 h; Vd [15]: 1.8 L/kg
O=C(Nc1nccs1)C(c1cc(F)ccc1O)N1Cc2ccc(-c3ccc(N4CCNCC4)cc3)cc2C1=O (stereo not drawn) | 0.61 |  | 0.021 |  | clearance [9]: 0.3 L/h/kg; AUC(0-t) [10]: 2.52 µg·h/mL; half-life [13]: 3 h; Vd [15]: 0.6 L/kg
CN1CCC(c2ccc(-c3cc(F)c4ncn(C(C(=O)Nc5nccs5)c5ccccc5)c(=O)c4c3)cc2)CC1 (stereo not drawn) | 0.81 |  | 0.01 | 0.15 | 
CN1CCN(c2ccc(-c3ccc4c(=O)n(C(C(=O)Nc5nccs5)c5ccccc5)ccc4c3)cc2)CC1 (stereo not drawn) | 1.27 | 0.0034 | 0.062 |  | 
CN1CCC(c2ccc(-c3ccc4c(c3)CCN(C(C(=O)Nc3nccs3)c3cccc(F)c3)C4=O)cc2)CC1 (stereo not drawn) | 1.99 | 0.0022 |  |  | 
CN1CCN(c2ccc(-c3ccc4c(=O)n(C(C(=O)Nc5nccs5)c5ccccc5)cnc4c3)cc2)CC1 (stereo not drawn) | 2 | 0.0031 | 0.375 |  | 
CN1CCC(c2ccc(-c3ccc4c(c3)C(=O)N(C(C(=O)Nc3nccs3)c3cccc(F)c3)C4)cc2)CC1 (stereo not drawn) | 1.07 | 0.0002 | 0.02 | 0.152 | clearance [9]: 0.834 L/h/kg; AUC(0-t) [10]: 1 µg·h/mL; F [12]: 4%; half-life [13]: 3.1 h; Vd [15]: 2.4 L/kg
CN1CCC(c2ccc(-c3ccc4c(=O)n(C(C(=O)Nc5nccs5)c5ccccc5)ccc4c3)cc2)CC1 (stereo not drawn) | 1.28 | 0.0012 | 0.024 | 0.5 | 
O=C(Nc1nccs1)C(c1cc(F)ccc1O)N1Cc2ccccc2C1=O (stereo not drawn) | > 10 |  | 0.221 |  | 
CN1CCC(c2ccc(-c3ccc4ncn(C(C(=O)Nc5nccs5)c5ccccc5)c(=O)c4n3)cc2)CC1 (stereo not drawn) | 1.71 |  | 0.016 | 0.09 | 
CN1CCC(c2ccc(-c3cnc4ncn(C(C(=O)Nc5nccs5)c5ccccc5)c(=O)c4c3)cc2)CC1 (stereo not drawn) | 1.14 | 0.0019 | 0.023 | 0.31 | 
CN1CCC(c2ccc(-c3ccc4cnn(C(C(=O)Nc5nccs5)c5ccccc5)c(=O)c4c3)cc2)CC1 (stereo not drawn) | 1.54 |  | 0.207 | 0.44 | 
CN1CCN(c2ccc(-c3ccc4ccn(C(C(=O)Nc5nccs5)c5ccccc5)c(=O)c4c3)cc2)CC1 (stereo not drawn) | 1.85 |  |  |  | 
